Test results published in ChEMBL document CHEMBL1152671, “Structure-activity relationship studies of manzamine A: amidation of positions 6 and 8 of the beta-carboline moiety” (Bioorg Med Chem, 2009).
Values after ≈ are worked out from the molar mass of the structure shown. Active and inactive are the calls of the source.

Columns and labels:
Plasmodium falciparum [1] = assay: Antimalarial activity against chloroquine-sensitive Plasmodium falciparum D6 infected in African green monkey (Cercopithecus aethiops) Vero cells assessed as parasite LDH activity after 72 hrs; type: functional, organism-based
Plasmodium falciparum [2] = assay: Antimalarial activity against chloroquine-resistant Plasmodium falciparum W2 infected in African green monkey (Cercopithecus aethiops) (Cercopithecus aethiops) Vero cells assessed as parasite LDH activity after 72 hrs; type: functional, organism-based
Vero = assay: Cytotoxicity against african green monkey Vero cells up to 470 nM by neutral red assay; type: cell-based; details: chlorocebus sabaeus
Plasmodium berghei = assay: Antimalarial activity against Plasmodium berghei NK65 infected in Swiss Webster mice (Mus musculus) assessed as inhibition of parasitaemia at 30 mg/kg, perorally daily for 3 consecutive days administered 2 hrs after infection measured on day 28 post infection; type: functional; details: route oral
Summary of the method: (§1)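 Male Swiss Webster mice, 18–20 g, inoculated intraperitoneally with 2 × 10⁷ P. berghei NK-65 parasitized red blood cells taken from a donor mouse. Groups of 5 mice were dosed orally about 2 h post-infection, once daily on […], at 3.3, 10 or 30 mg/kg. Controls were vehicle and chloroquine 10 mg/kg. Mice were observed after each dose for toxicity signs. Parasitemia was read on Giemsa-stained tail-blood smears, with suppression on days 5 and 7 and cure defined as no parasitemia to day 28.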

Mus musculus = assay: Toxicity in Swiss Webster mice (Mus musculus) infected with Plasmodium berghei NK65 at 30 mg/kg, perorally QD for 3 consecutive days administered 2 hrs after infection; type: organism-based; design: dose 30 mg/kg, route oral; details: in vivo, po; summary of the method: as §1
Candida albicans [3] = assay: Antifungal activity against Candida albicans by modified NCCLS method; type: functional, organism-based
Cryptococcus neoformans [4] = assay: Antifungal activity against Cryptococcus neoformans by modified NCCLS method; type: functional, organism-based
Cryptococcus neoformans [5] = assay: Antifungal activity against Cryptococcus neoformans after 24 hrs by alamar blue assay; type: functional
[6] = tested on: Mycobacterium intracellulare; assay: Antibacterial activity against Mycobacterium intracellular by alamar blue assay; type: functional, organism-based
[7] = tested on: Mycobacterium intracellulare; assay: Antibacterial activity against Mycobacterium intracellular after 24 hrs by alamar blue assay; type: functional
Aspergillus fumigatus [8] = assay: Antifungal activity against Aspergillus fumigatus by modified NCCLS method; type: functional, organism-based
Escherichia coli = assay: Antibacterial activity against Escherichia coli by modified NCCLS method; type: functional, organism-based
Pseudomonas aeruginosa = assay: Antibacterial activity against Pseudomonas aeruginosa by modified NCCLS method; type: functional, organism-based
Candida albicans [9] = tested on: Candida albicans
Aspergillus fumigatus [10] = tested on: Aspergillus fumigatus
Candida albicans [11] = assay: Antifungal activity against Candida albicans after 24 hrs by alamar blue assay
Aspergillus fumigatus [12] = assay: Antifungal activity against Aspergillus fumigatus after 24 hrs by alamar blue assay
[13] = Therapeutic index, ratio of TC50 for african green monkey (Cercopithecus aethiops) Vero cells to IC50 for chloroquine-sensitive Plasmodium falciparum D6 infected in african green monkey (Cercopithecus aethiops) Vero cells; type: cell-based; details: read-out: TI
[14] = Therapeutic index, ratio of TC50 for african green monkey (Cercopithecus aethiops) Vero cells to IC50 for chloroquine-resistant Plasmodium falciparum W2 infected in african green monkey (Cercopithecus aethiops) Vero cells; type: cell-based; details: read-out: TI
[15] = Cryptococcus neoformans, read-out: IC50
[16] = Candida albicans, read-out: IC50

SMILES | IC50 (Plasmodium falciparum [1]) | IC50 (Plasmodium falciparum [2]) | Activity (Vero) | IC50 (Candida albicans [3]) | IC50 (Cryptococcus neoformans [4]; [15]) | MIC (Cryptococcus neoformans [5]) | IC50 [6] | MIC [7] | IC50 (Aspergillus fumigatus [8]) | Activity (Escherichia coli) | Activity (Pseudomonas aeruginosa) | MIC (Candida albicans [9]) | MIC (Aspergillus fumigatus [10]) | other results
O=C(Nc1ccc2[nH]c3c(C4=C[C@@]5(O)CC/C=C\CCCCN6CC[C@@H]4[C@]4(C[C@@H]7/C=C\CCCCN7[C@H]45)C6)nccc3c2c1)C1CCCCC1 [6-CYCLOHEXAMIDOMANZAMINE A] | 34 nM | 53 nM | Non-toxic | Not Active | 22.3 µM | inactive | 1260 nM | 1.86 µM (≈ 1.25 µg/mL) | Not Active | inactive | inactive | inactive | inactive | inhibition in vivo at 30 mg/kg (Plasmodium berghei): 24%; Activity (Mus musculus): Non-toxic
CC(=O)Nc1cccc2c1[nH]c1c(C3=C[C@@]4(O)CC/C=C\CCCCN5CC[C@@H]3[C@]3(C[C@@H]6/C=C\CCCCN6[C@H]34)C5)nccc12 [8-ACETAMIDOMANZAMINE A] | 182 nM | 231 nM | Non-toxic | Not Active | 33.4 µM | inactive | 1650 nM | 2.06 µM (≈ 1.25 µg/mL) | Not Active | inactive | inactive | inactive | inactive | –
O=C(Nc1cccc2c1[nH]c1c(C3=C[C@@]4(O)CC/C=C\CCCCN5CC[C@@H]3[C@]3(C[C@@H]6/C=C\CCCCN6[C@H]34)C5)nccc12)C1CCCCC1 [8-CYCLOHEXAMIDOMANZAMINE A] | 950 nM | 995 nM | Non-toxic | Not Active | – | inactive | 11100 nM | 14.8 µM (≈ 10 µg/mL) | Not Active | inactive | inactive | inactive | inactive | IC50 (Cryptococcus neoformans [4]): Not Active
CC(C)C(=O)Nc1cccc2c1[nH]c1c(C3=C[C@@]4(O)CC/C=C\CCCCN5CC[C@@H]3[C@]3(C[C@@H]6/C=C\CCCCN6[C@H]34)C5)nccc12 [8-ISOBUTAMIDOMANZAMINE A] | 158 nM | 205 nM | Non-toxic | Not Active | 3.16 µM | inactive | 1030 nM | 1.97 µM (≈ 1.25 µg/mL) | Not Active | inactive | inactive | inactive | inactive | –
CCCC(=O)Nc1cccc2c1[nH]c1c(C3=C[C@@]4(O)CC/C=C\CCCCN5CC[C@@H]3[C@]3(C[C@@H]6/C=C\CCCCN6[C@H]34)C5)nccc12 [8-N-BUTAMIDOMANZAMINE A] | 35 nM | 121 nM | Non-toxic | Not Active | 23.7 µM | inactive | 868 nM | 1.97 µM (≈ 1.25 µg/mL) | Not Active | inactive | inactive | inactive | inactive | –
CCCCCC(=O)Nc1cccc2c1[nH]c1c(C3=C[C@@]4(O)CC/C=C\CCCCN5CC[C@@H]3[C@]3(C[C@@H]6/C=C\CCCCN6[C@H]34)C5)nccc12 [8-N-HEXAMIDOMANZAMINE A] | 32 nM | 65 nM | Non-toxic | Not Active | 3.78 µM | inactive | 30 nM | 0.468 µM (≈ 0.31 µg/mL) | Not Active | inactive | inactive | inactive | inactive | inhibition in vivo at 30 mg/kg (Plasmodium berghei): 62%; Activity (Mus musculus): Non-toxic
CCCCCCC(=O)Nc1cccc2c1[nH]c1c(C3=C[C@@]4(O)CC/C=C\CCCCN5CC[C@@H]3[C@]3(C[C@@H]6/C=C\CCCCN6[C@H]34)C5)nccc12 [8-N-OCTAMIDOMANZAMINE A] | 55 nM | 43 nM | Non-toxic | Not Active | 1.01 µM | 29 µM (≈ 19.6 µg/mL) | 508 nM | 1.81 µM (≈ 1.23 µg/mL) | Not Active | inactive | inactive | inactive | inactive | –
CCCCC(=O)Nc1cccc2c1[nH]c1c(C3=C[C@@]4(O)CC/C=C\CCCCN5CC[C@@H]3[C@]3(C[C@@H]6/C=C\CCCCN6[C@H]34)C5)nccc12 [8-N-PENTAMIDOMANZAMINE A] | 53 nM | 49 nM | Non-toxic | Not Active | 4.63 µM | inactive | 695 nM | 0.973 µM (≈ 0.63 µg/mL) | Not Active | inactive | inactive | inactive | inactive | –
CC(C)(C)C(=O)Nc1cccc2c1[nH]c1c(C3=C[C@@]4(O)CC/C=C\CCCCN5CC[C@@H]3[C@]3(C[C@@H]6/C=C\CCCCN6[C@H]34)C5)nccc12 [8-PIVALAMIDOMANZAMINE A] | 170 nM | 232 nM | Non-toxic | Not Active | – | inactive | 540 nM | 0.973 µM (≈ 0.63 µg/mL) | Not Active | inactive | inactive | inactive | inactive | IC50 (Cryptococcus neoformans [4]): Not Active
C[C@@H]1[C@H](O)[C@@H](C)/C=C/C=C/C=C/C=C/C=C/C=C/C=C/[C@H](O[C@@H]2O[C@H](C)[C@@H](O)[C@H](N)[C@@H]2O)C[C@@H]2O[C@](O)(C[C@@H](O)C[C@@H](O)[C@H](O)CC[C@@H](O)C[C@@H](O)CC(=O)O[C@H]1C)C[C@H](O)[C@H]2C(=O)O [AMPHOTERICIN B] | – | – | – | – | 0.92 µM | 2.71 µM (≈ 2.5 µg/mL) | – | – | – | – | – | – | – | IC50 (Candida albicans [3]; [16]): 487 nM; MIC (Candida albicans [11]): 1.35 µM (≈ 1.25 µg/mL); IC50 (Aspergillus fumigatus [8]; Aspergillus fumigatus, read-out: IC50): 1620 nM; MIC (Aspergillus fumigatus [12]): 2.7 µM (≈ 2.5 µg/mL)
O[C@]12C=C(c3nccc4c3[nH]c3ccccc34)[C@@H]3CCN(CCCC/C=C\CC1)C[C@@]31C[C@@H]3/C=C\CCCCN3[C@H]12 [MANZAMINE A] | 8 nM | 11 nM | – | – | 1.85 µM | – | – | – | – | – | – | inactive | – | selectivity ratio [13]: 44; selectivity ratio [14]: 25; IC50 (Candida albicans [3]; [16]): 3660 nM
